Data on 1 compound can be found in ChEMBL document CHEMBL4145447, “4-arylamidobenzyl substituted 5-bromomethylene-2(5H)-furanones for chronic bacterial infection” (Eur J Med Chem, 2018).

This experiment has as its system Mus musculus. Description: Anti-inflammatory activity in LPS-induced sepsis shock mouse model assessed as survival rate at 5 mg/kg, iv pretreated daily for 5 days followed LPS treatment on day 5 at 1 hr post last dose and measured after 7 days relative to control. Type of experiment: functional. A digest of the protocol:
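Male SPF mice, randomly grouped, dosed i.v. with compound dissolved in DMSO and diluted in physiological saline; vehicle group given a similar volume. LPS was injected on day 5, 1 h after the last administration. Survival was recorded every 12 h for 7 days after LPS, with 11 animals per group per figure legend.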

On to `O=C(Cc1ccc(F)cc1)Nc1ccc(CC2=CC(=O)OC2=CBr)cc1`, for which the survival at 5 mg/kg turned out to be 36.5%.
